Most compounds without a hit are left out; they make up all but 2.2% or so of the library.
Myeloid diff 2: compounds promoting myeloid differentiation. 360,000 tested, 1% active. ER-HoxA9 myeloid progenitors, lysozyme-GFP differentiation, flow cytometry. AID 624256. calls only at 10 µM;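 active = normalized GFP-positive differentiation at or above the plate's own cutoff, the solvent-only control mean plus 3 SD; inconclusive = no clear call, values can overlap the other calls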;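 note: cells exposed to compound for four days before flow analysis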
HNF4A DNA FP: change in binding of human HNF4 alpha to DNA. activity change, % at 10 µM. 360,000 tested, 0.3% active. P41235. HNF4a-FITC DNA binding, fluorescence polarization, 1 h; in the data active = activity change above about 30%, passing the limit was not always enough
Target sequence (P41235 whole entry, looked up): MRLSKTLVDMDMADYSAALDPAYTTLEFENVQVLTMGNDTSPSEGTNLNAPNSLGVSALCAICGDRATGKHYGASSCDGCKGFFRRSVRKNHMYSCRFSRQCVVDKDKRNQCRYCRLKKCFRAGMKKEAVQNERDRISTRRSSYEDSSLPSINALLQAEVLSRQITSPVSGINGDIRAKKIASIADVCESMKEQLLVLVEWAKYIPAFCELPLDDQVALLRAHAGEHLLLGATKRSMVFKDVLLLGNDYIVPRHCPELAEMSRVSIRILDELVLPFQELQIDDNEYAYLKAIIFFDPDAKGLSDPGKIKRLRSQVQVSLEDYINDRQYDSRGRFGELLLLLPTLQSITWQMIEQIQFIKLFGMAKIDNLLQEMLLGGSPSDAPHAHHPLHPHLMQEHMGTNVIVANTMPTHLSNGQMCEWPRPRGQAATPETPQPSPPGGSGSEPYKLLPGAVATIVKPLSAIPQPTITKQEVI
CSN deneddyl inh: blocks human CSN-mediated cullin deneddylation. 360,000 tested, 0.38% active. Q92905. Purified CSN, SCF-Nedd8-OG deneddylation, fluorescence polarization. inhibition, % at 12.5 µM;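 active = pattern-corrected inhibition above about 35%, with an unprinted fluorescence ratio check between 0.5 and 1.5, limit read from the data, passing the limit was not always enough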;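 note: 0% = enzyme with substrate and 100% = substrate without enzyme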
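Detection – fluorescence polarization · System – HEK293T-derived human Csn5 enzyme · Controls – substrate-only high control, full reaction low control · Timing – 90 min, room temperature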
Exocytosis inh: lytic granule exocytosis inhibition; inhibition, % at 10 µM; TALL-104 LAMP-1 surface exposure, flow cytometry; cells stimulated with thapsigargin and PMA; AID 651702; 360,000 tested, 0.66% active;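 active = inhibition above about 55%, limit read from the data; inconclusive = no clear call, values can overlap the other calls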
* marks the source's active call; other numbers are inactive results; i = inactive; ? = inconclusive; . = no result given; + = active, no number.

SMILES | Myeloid diff 2 | HNF4A DNA FP | CSN deneddyl inh | Exocytosis inh
CC(=O)c1cccc(-c2ccc3c(=O)[nH]c(Nc4ccccc4)cc3c2)c1 | i | 12 | 55* | -15
O=C1C(O)CC2c3ccccc3CC3(CCCC3)N12 (centres undefined) | + | -1 | 2 | -1
O=C1/C(=C\c2ccc(Cl)c(Cl)c2)CN(C(=O)CCN2CCOCC2)C/C1=C/c1ccc(Cl)c(Cl)c1 | . | -1 | 20 | 65*
CN1CCc2c(sc3c2C(=O)NC(c2ccc(-c4cccc(Cl)c4)o2)N3)C1 (centres undefined) | i | 71* | 44* | 22
O=C(c1ccc(Br)o1)N1CCC(Cc2ccccc2)CC1 | i | 5 | 93* | 16
CC(C)C/C=C1\CCc2c([nH]c3ccccc23)C1=O | i | 0 | -5 | -3
O=C1CCC(O)CCN1CCSc1ccccc1 (centres undefined) | i | 10 | 6 | -1
CCCN(CCC)C1Sc2ccc(C(=O)OC)cc2NC1=O (centres undefined) | i | 4 | 1 | 2
CCN1CCN(CCCNC(=O)C2CCN(c3nnc(-n4cccc4)s3)CC2)CC1 | + | 3 | 3 | -1
COc1ccc(-c2cc(C(F)F)n3ncc(C(=O)N4CCN(C(=O)c5ccco5)CC4)c3n2)cc1 | + | -3 | 8 | 0
Cc1cc(C)c2c(N)c(C(=O)Nc3nccs3)sc2n1 | i | 4 | 3 | -3
COc1ccc(/C=C(\NC(=O)c2ccc(C)cc2)C(=O)Nc2ccc(C(=O)O)cc2)cc1 | i | -5 | -4 | 11
N/C(=N\OC(=O)CCC(=O)O)c1ncc(C(F)(F)F)cc1Cl | + | 2 | 4 | 2
CC1CCN(C(=O)CCCNC(=O)Cn2cnc3sc4c(c3c2=O)CCCC4)CC1 | i | -2 | -2 | -1
CN1CCN2c3ccccc3CC(C#N)(C#N)C2C1 (centres undefined) | i | 1 | 0 | 0
COc1cc(/C=C2\SC(=Nc3ccccc3)N(Cc3ccco3)C2=O)ccc1OC(C)C(=O)O (centres undefined) | i | -4 | 0 | -1
c1ccc(C[C@H]2CN=C(Nc3ccccc3)N2CC2CCCCC2)cc1 | + | -8 | -5 | 4
COCCCn1c(C)nc2c(c1=O)c1nc3ccccc3nc1n2CCc1ccccc1 | + | 10 | 6 | 1
COc1ccc(-c2cc(C(=O)N3CCN(c4ccccn4)CC3)c3ccccc3n2)cc1 | + | 6 | 2 | -1
CC(C)(/C=N/O)N(O)C=C1C=CC(=O)C=C1 | i | -3 | 0 | -4
Cc1ccc(C2CC(c3cccs3)=NN2C(=O)CSc2nc(=O)n3cc(C)ccc3n2)cc1 (centres undefined) | + | 0 | 1 | 2
CCN(CC)CCNC(=O)C12CC3CC(C)(CC(C)(C3)C1)C2 | i | -1 | 1 | -1
Cc1ccccc1-c1nnn(Cc2cccc(S(=O)(=O)N3CCOCC3)c2)n1 | i | 2 | -6 | -1
COCCCn1c(SCCc2ccccc2)nc2cc(OC)c(OC)cc2c1=N | i | -1 | 0 | 60*
O=S(=O)(c1cnc[nH]1)N1CCc2ccccc21 | i | 103 | 73* | -2
SMILES | Myeloid diff 2 | HNF4A DNA FP | CSN deneddyl inh | Exocytosis inh
Cc1ccc2c(c1)C(N1CCCC1=O)CC(c1ccco1)N2 (centres undefined) | i | 0 | 3 | 87*
O=c1cc(N=Nc2ccc(Cl)cc2)[nH]c(=O)[nH]1 | ? | 6 | 8 | 77*
Cc1ccc(C2(C)NC(=O)N(CC(=O)N3CCN(S(=O)(=O)c4ccc(Cl)s4)CC3)C2=O)cc1 (centres undefined) | i | 4 | 1 | -1
Cc1oc2c(c1C(=O)c1ccccc1)C(=O)C(=O)c1ccccc1-2 | ? | 0 | 23 | 102*
C[C@H](CO)N1C[C@H](C)[C@@H](CN(C)CC2CCCCC2)Oc2c(NS(=O)(=O)c3ccc(F)cc3)cccc2C1=O | i | 2 | -1 | 4
Nc1sccc1C(=O)NCc1ccccc1 | + | -3 | 2 | 7
Cc1ccc(Cn2c(NCCc3ccccc3)nc3c2c(=O)n(C)c(=O)n3C)cc1 | + | 3 | -1 | 2
CCSc1nnc(-c2ccncc2)o1 | i | 0 | -1 | 5
O=C(c1ccc(Cl)c(Cl)c1)N1CCC(=O)N(C(COCc2cccc(Cl)c2)Cc2ccccc2)CC1 (centres undefined) | + | 0 | -4 | 3
CCOC(=O)c1cc(C(=O)OCC)c(=O)[nH]c1SCc1ccccc1 | i | 2 | -4 | 2
NC[C@@H]1O[C@H](C23CC4CC(CC(C4)C2)C3)Cc2c1ccc(O)c2O | + | -1 | 5 | 6
COc1ccc(CCNC2CC(=O)N(CCc3ccccc3)C2=O)cc1 (centres undefined) | i | -4 | 0 | -8
COCCN1C(=O)/C(=C/c2ccc(OCc3ccc(C(=O)O)cc3)c(OC)c2)SC1=Nc1ccccc1 | i | -2 | 1 | 79*
Cc1ccc(C(=O)CCS(=O)(=O)c2ccc(Cl)cc2)cc1 | + | 0 | 1 | 35
O=C(COC(=O)CNC(=O)c1ccc(Cl)c([N+](=O)[O-])c1)NNC(=O)c1ccccc1F | i | 1 | -1 | 3
O=C(CNS(=O)(=O)c1cccc(Br)c1)NCC1CCCCC1 | i | 0 | 5 | 2
CN=C1SC(CC(=O)Nc2ccccc2F)C(=O)N1C (centres undefined) | i | 0 | 0 | -1
CCOc1ccc(N=C2NC(=O)S/C2=C\c2ccc(N(C)C)cc2)cc1 | + | 34 | -68 | 1
Cc1ccc(C(=O)Nn2c(N)c(S(=O)(=O)c3ccc(C)cc3)c3nc4ccccc4nc32)cc1 | i | 2 | -2 | -1
COc1ccc(-c2cc(=O)oc3c(C)c(OCC(=O)NCC4CCC(C(=O)O)CC4)ccc23)cc1 (centres undefined) | i | 5 | 0 | 10
C=CCn1c(=O)/c(=C/c2ccc(Cl)cc2)s/c1=C(/C#N)c1nnc2n1CCCCC2 | i | 4 | 2 | 0
O=C(N/N=C/c1cccc(O)c1)N/N=C/c1cccc(O)c1 | + | -1 | 6 | -3
O=C(CCN1C(=O)/C(=C\c2cccc(Br)c2)SC1=S)NCCCN1CCOCC1 | i | 1 | 4 | 75*
CC(=O)N(/N=C1\Sc2ccccc2C1=O)c1ccc(C)cc1C | + | 7 | 7 | -1
CC1(C(=O)NS(=O)(=O)Cc2ccccc2C(F)(F)F)CCN1C(=O)Cc1ccsc1 (centres undefined) | i | 2 | 1 | 0
COc1ccc(/C=N/Nc2ccc([N+](=O)[O-])cc2)cc1O | i | 44* | 33 | 37

Compound activity (PubChem BioAssay)
